Data taken from ChEMBL document CHEMBL4038284, “Synthesis of novel quinoline-based 4,5-dihydro-1H-pyrazoles as potential anticancer, antifungal, antibacterial and antiprotozoal agents” (Eur J Med Chem, 2017).
Values after ≈ are worked out from the molar mass of the structure shown. Active and inactive are the calls of the source. The rule behind the calls is not given here.

What was measured:
Klebsiella pneumoniae = test: Antibacterial activity against ESBL positive Klebsiella pneumoniae ATCC 700603 after 24 hrs by resazurin dye based microdilution assay; type: functional; settings: Klebsiella pneumoniae, 700603, 24 h
In short: (§1)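 MIC taken as the lowest concentration giving visible inhibition and/or by resazurin (1 mg/mL). Gentamicin was the control. Run in duplicate, repeated at least three times.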

HL-60(TB) = test: Growth inhibition of human HL-60(TB) cells at 10 uM incubated for 48 hrs by sulforhodamine B assay; type: functional, cell-based
In short: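 NCI 60-line single-dose screen at 10 μM, 48 h. Cells in RPMI-1640 with 5% FBS and 2 mM L-glutamine at 37 °C, 5% CO2. Growth measured by TCA fixation and SRB staining (515 nm), relative to time-zero and untreated control wells.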

A549 = test: Growth inhibition of human A549/ATCC cells at 10 uM incubated for 48 hrs by sulforhodamine B assay; type: functional, cell-based
In short: (§2)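 NCI 60-cell-line screen at a single 10 µM dose. Cells in RPMI-1640 with 5% FBS and 2 mM L-glutamine, pre-incubated 24 h, then treated for 48 h at 37 °C. TCA fixation, sulforhodamine B staining, absorbance at 515 nm. Percentage growth calculated against time-zero and untreated controls.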

HOP-62 = test: Growth inhibition of human HOP62 cells at 10 uM incubated for 48 hrs by sulforhodamine B assay; type: functional, cell-based; in short: as §2
NCI-H226 = test: Growth inhibition of human NCI-H226 cells at 10 uM incubated for 48 hrs by sulforhodamine B assay; type: functional, cell-based
In short: (§3)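 NCI 60-line panel, single 10 μM dose. Cells were grown in RPMI-1640 with 5% FBS and 2 mM L-glutamine and pre-incubated 24 h before compound addition (DMSO stock). Exposure was 48 h at 37 °C, 5% CO2. Cells were fixed with cold TCA (10% final), stained with 0.4% SRB, bound dye dissolved in 10 mM Tris base, A515 read. Growth was taken relative to time-zero and untreated control plates.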

NCI-H322M = test: Growth inhibition of human NCI-H322M cells at 10 uM incubated for 48 hrs by sulforhodamine B assay; type: functional, cell-based; in short: as §3
NCI-H522 = test: Growth inhibition of human NCI-H522 cells at 10 uM incubated for 48 hrs by sulforhodamine B assay; type: functional, cell-based; in short: as §3
COLO 205 = test: Growth inhibition of human COLO205 cells at 10 uM incubated for 48 hrs by sulforhodamine B assay; type: functional, cell-based; in short: as §2
SW-620 = test: Growth inhibition of human SW620 cells at 10 uM incubated for 48 hrs by sulforhodamine B assay; type: functional, cell-based
In short: (§4)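 NCI-60 single-dose screen at 10 µM for 48 h. Cells were grown in RPMI-1640 with 5% FBS and 2 mM L-glutamine and preincubated 24 h before compound. Time-zero plates were TCA-fixed at compound addition. After exposure, cells were TCA-fixed, stained with SRB and read at 515 nm. Percentage growth was calculated against time-zero and untreated-control absorbances.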

SF-268 = test: Growth inhibition of human SF268 cells at 10 uM incubated for 48 hrs by sulforhodamine B assay; type: functional, cell-based; in short: as §3
SNB-19 = test: Growth inhibition of human SNB19 cells at 10 uM incubated for 48 hrs by sulforhodamine B assay; type: functional, cell-based; in short: as §4
SNB-75 = test: Growth inhibition of human SNB75 cells at 10 uM incubated for 48 hrs by sulforhodamine B assay; type: functional, cell-based; in short: as §4
U-251 = test: Growth inhibition of human U251 cells at 10 uM incubated for 48 hrs by sulforhodamine B assay; type: functional, cell-based; in short: as §4
SK-MEL-28 = test: Growth inhibition of human SK-MEL-28 cells at 10 uM incubated for 48 hrs by sulforhodamine B assay; type: functional, cell-based; in short: as §4
SK-MEL-5 = test: Growth inhibition of human SK-MEL-5 cells at 10 uM incubated for 48 hrs by sulforhodamine B assay; type: functional, cell-based; in short: as §4
UACC-257 = test: Growth inhibition of human UACC257 cells at 10 uM incubated for 48 hrs by sulforhodamine B assay; type: functional, cell-based; in short: as §4
OVCAR-8 = test: Growth inhibition of human OVCAR8 cells at 10 uM incubated for 48 hrs by sulforhodamine B assay; type: functional, cell-based; in short: as §3
SK-OV-3 = test: Growth inhibition of human SKOV3 cells at 10 uM incubated for 48 hrs by sulforhodamine B assay; type: functional, cell-based; in short: as §4
786-0 = test: Growth inhibition of human 786-0 cells at 10 uM incubated for 48 hrs by sulforhodamine B assay; type: functional, cell-based; in short: as §2
CAKI-1 = test: Growth inhibition of human Caki1 cells at 10 uM incubated for 48 hrs by sulforhodamine B assay; type: functional, cell-based; in short: as §2
RXF 393 = test: Growth inhibition of human RXF393 cells at 10 uM incubated for 48 hrs by sulforhodamine B assay; type: functional, cell-based; in short: as §3
UO-31 = test: Growth inhibition of human UO31 cells at 10 uM incubated for 48 hrs by sulforhodamine B assay; type: functional, cell-based; in short: as §4
PC-3 = test: Growth inhibition of human PC3 cells at 10 uM incubated for 48 hrs by sulforhodamine B assay; type: functional, cell-based; in short: as §3
Hs-578T = test: Growth inhibition of human Hs578T cells at 10 uM incubated for 48 hrs by sulforhodamine B assay; type: functional, cell-based; in short: as §3
T47D = test: Growth inhibition of human T47D cells at 10 uM incubated for 48 hrs by sulforhodamine B assay; type: functional, cell-based; in short: as §4
MDA-MB-468 = test: Growth inhibition of human MDA-MB-468 cells at 10 uM incubated for 48 hrs by sulforhodamine B assay; type: functional, cell-based; in short: as §3
Candida albicans = test: Antifungal activity against Candida albicans ATCC 10231 incubated for 48 hrs under dark condition by broth microdilution method; type: functional; settings: ATCC 10231, 48 h
In short: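 CLSI M27-A3 broth microdilution in RPMI-1640, DMSO ≤1%, compounds at 250-0.98 µg/mL final. Inoculum 1-5 × 10^3 CFU/mL. Incubated 48 h at 30 °C in a moist dark chamber, read at OD405. MIC80 and MIC50 taken from % inhibition dose-response curves (mean ± SEM, triplicate). Amphotericin B was the positive control.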

Cryptococcus neoformans = test: Growth inhibition of Cryptococcus neoformans ATCC 32264 at 7.8 ug/ml incubated for 48 hrs under dark condition by broth microdilution method relative to control; type: functional; settings: ATCC 32264, 48 h, read-out: GI
In short: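 CLSI M27-A3 broth microdilution in RPMI-1640, DMSO ≤1%. Inoculum 1-5 × 10^3 CFU/mL. Incubated 48 h at 30 °C, dark. % inhibition = 100 − (OD405 test − sterility control)/(OD405 growth control − sterility control), with growth and sterility control wells. Triplicate.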

Escherichia coli = test: Antibacterial activity against Escherichia coli ATCC 25922 after 24 hrs by resazurin dye based microdilution assay; type: functional; settings: ATCC 25922, 24 h; in short: as §1
U-937 = test: Cytotoxicity against human U937 cells after 72 hrs by MTT assay; type: cell-based; settings: u-937, 72 h
In short: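 Exponentially growing U-937 at 1 × 10^5 cells/mL in RPMI-1640 with 10% FBS were exposed to 200, 50, 12.5 and 3.125 µg/mL for 72 h at 37 °C, 5% CO2. MTT for 3 h, stopped with isopropanol/SDS, formazan read at 570 nm, blank-corrected. LC50 by Probit from % viability against untreated cells. Triplicate, at least two independent experiments.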

COc1ccc(C2=NN(c3ccccc3)C(c3cccc(Nc4ccnc5cc(Cl)ccc45)c3)C2)cc1 (stereo not drawn)
MIC (Klebsiella pneumoniae): > 1000 µg/mL
growth inhibition (GI) (HL-60(TB)): inactive
growth inhibition (GI) (A549): inactive
growth inhibition (GI) (HOP-62): inactive
growth inhibition (GI) (NCI-H226): inactive
growth inhibition (GI) (NCI-H322M): inactive
growth inhibition (GI) (NCI-H522): inactive
growth inhibition (GI) (COLO 205): inactive
growth inhibition (GI) (SW-620): inactive
growth inhibition (GI) (SF-268): inactive
growth inhibition (GI) (SNB-19): inactive
growth inhibition (GI) (SNB-75): inactive
growth inhibition (GI) (U-251): inactive
growth inhibition (GI) (SK-MEL-28): inactive
growth inhibition (GI) (SK-MEL-5): inactive
growth inhibition (GI) (UACC-257): inactive
growth inhibition (GI) (OVCAR-8): inactive
growth inhibition (GI) (SK-OV-3): inactive
growth inhibition (GI) (786-0): inactive
growth inhibition (GI) (CAKI-1): inactive
growth inhibition (GI) (RXF 393): inactive
growth inhibition (GI) (UO-31): inactive
growth inhibition (GI) (PC-3): inactive
growth inhibition (GI) (Hs-578T): inactive
growth inhibition (GI) (T47D): inactive
growth inhibition (GI) (MDA-MB-468): inactive
MIC50 (Candida albicans): ≥ 250 µg/mL
MIC80 (Candida albicans): ≥ 250 µg/mL
inhibition of growth at 7.8 µg/mL (Cryptococcus neoformans): 4.41%
MIC (Escherichia coli): > 1000 µg/mL
LC50 (U-937): 28 µg/mL (≈ 55.4 µM)

Clc1ccc(C2=NN(c3cc(Cl)cc(Cl)c3)C(c3cccc(Nc4ccnc5cc(Cl)ccc45)c3)C2)cc1 (stereo not drawn)
MIC (Klebsiella pneumoniae): > 1000 µg/mL
growth inhibition (GI) (HL-60(TB)): inactive
growth inhibition (GI) (A549): inactive
growth inhibition (GI) (HOP-62): inactive
growth inhibition (GI) (NCI-H226): inactive
growth inhibition (GI) (NCI-H322M): inactive
growth inhibition (GI) (NCI-H522): inactive
growth inhibition (GI) (COLO 205): inactive
growth inhibition (GI) (SW-620): inactive
growth inhibition (GI) (SF-268): inactive
growth inhibition (GI) (SNB-19): inactive
growth inhibition (GI) (SNB-75): inactive
growth inhibition (GI) (U-251): inactive
growth inhibition (GI) (SK-MEL-28): inactive
growth inhibition (GI) (SK-MEL-5): inactive
growth inhibition (GI) (UACC-257): inactive
growth inhibition (GI) (OVCAR-8): inactive
growth inhibition (GI) (SK-OV-3): inactive
growth inhibition (GI) (786-0): inactive
growth inhibition (GI) (CAKI-1): inactive
growth inhibition (GI) (RXF 393): inactive
growth inhibition (GI) (UO-31): inactive
growth inhibition (GI) (PC-3): inactive
growth inhibition (GI) (Hs-578T): inactive
growth inhibition (GI) (T47D): inactive
growth inhibition (GI) (MDA-MB-468): inactive
MIC50 (Candida albicans): ≥ 250 µg/mL
MIC80 (Candida albicans): ≥ 250 µg/mL
inhibition of growth at 7.8 µg/mL (Cryptococcus neoformans): 0%
MIC (Escherichia coli): > 1000 µg/mL
LC50 (U-937): > 200 µg/mL

COc1ccc(C2=NN(c3ccc(Cl)cc3)C(c3cccc(Nc4ccnc5cc(Cl)ccc45)c3)C2)cc1 (stereo not drawn)
MIC (Klebsiella pneumoniae): > 1000 µg/mL
growth inhibition (GI) (HL-60(TB)): inactive
growth inhibition (GI) (A549): inactive
growth inhibition (GI) (HOP-62): inactive
growth inhibition (GI) (NCI-H226): inactive
growth inhibition (GI) (NCI-H322M): inactive
growth inhibition (GI) (NCI-H522): inactive
growth inhibition (GI) (COLO 205): inactive
growth inhibition (GI) (SW-620): inactive
growth inhibition (GI) (SF-268): inactive
growth inhibition (GI) (SNB-19): inactive
growth inhibition (GI) (SNB-75): inactive
growth inhibition (GI) (U-251): inactive
growth inhibition (GI) (SK-MEL-28): inactive
growth inhibition (GI) (SK-MEL-5): inactive
growth inhibition (GI) (UACC-257): inactive
growth inhibition (GI) (OVCAR-8): inactive
growth inhibition (GI) (SK-OV-3): inactive
growth inhibition (GI) (786-0): inactive
growth inhibition (GI) (CAKI-1): inactive
growth inhibition (GI) (RXF 393): inactive
growth inhibition (GI) (UO-31): inactive
growth inhibition (GI) (PC-3): inactive
growth inhibition (GI) (Hs-578T): inactive
growth inhibition (GI) (T47D): inactive
growth inhibition (GI) (MDA-MB-468): inactive
MIC50 (Candida albicans): ≥ 250 µg/mL
MIC80 (Candida albicans): ≥ 250 µg/mL
inhibition of growth at 7.8 µg/mL (Cryptococcus neoformans): 10.1%
MIC (Escherichia coli): > 1000 µg/mL
LC50 (U-937): > 200 µg/mL
